Experiments:
[1] = target: T1, 5-hydroxytryptamine receptor 1A (Homo sapiens) (UniProt P08908); assay: Displacement of [3H]-8-OH-DPAT from human cloned 5HT1A receptor expressed in HEK293 cells at 1 uM by scintillation counting analysis; type: cell-based
T1 sequence (whole entry): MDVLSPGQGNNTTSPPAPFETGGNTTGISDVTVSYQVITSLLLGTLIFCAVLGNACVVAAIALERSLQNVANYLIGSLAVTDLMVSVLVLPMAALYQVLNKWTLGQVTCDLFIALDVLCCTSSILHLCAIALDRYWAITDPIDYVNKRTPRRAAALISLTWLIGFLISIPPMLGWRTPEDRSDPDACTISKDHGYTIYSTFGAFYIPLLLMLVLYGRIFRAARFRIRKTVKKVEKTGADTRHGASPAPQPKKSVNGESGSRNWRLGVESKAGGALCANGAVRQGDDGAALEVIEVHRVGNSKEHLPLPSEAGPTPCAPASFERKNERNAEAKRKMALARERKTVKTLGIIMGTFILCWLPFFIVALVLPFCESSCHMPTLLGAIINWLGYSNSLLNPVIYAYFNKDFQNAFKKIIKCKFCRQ
Procedure, shortened: (§1)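 Extended binding screen run by a contract lab. Receptors were cloned human: 5-HT1A, 5-HT2A, 5-HT2C and H1 in HEK-293 cells; D1, α1, α2C and M3 in CHO cells; 5-HT6/7 and D2/3/4 in CHO cells. Radioligand displacement was done at a single 1.0E-06 concentration in duplicate. Results are mean % inhibition of control specific binding.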

[2] = target: D(2) dopamine receptor (Homo sapiens) (UniProt P14416); assay: Antagonist activity at human recombinant D2 receptor expressed in HEK293 cells assessed as inhibition of dopamine-induced response at 1 uM; type: cell-based
Procedure, shortened: (§2)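 Functional assays run by a contract lab on CHO or HEK-293 cells stably expressing the human receptor. Read-out was intracellular cAMP, IP1 or Ca2+ release. A single test concentration of 1.0E-06 was used, in duplicate. Data are mean % of the control response.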

[3] = target: T2, Alpha-2C adrenergic receptor (Homo sapiens) (UniProt P18825); assay: Agonist activity at human recombinant alpha2C adrenoceptor expressed in CHO cells assessed as intracellular cAMP release at 1 uM by HTRF assay; type: functional, cell-based; procedure, shortened: as §2
T2 sequence (whole entry): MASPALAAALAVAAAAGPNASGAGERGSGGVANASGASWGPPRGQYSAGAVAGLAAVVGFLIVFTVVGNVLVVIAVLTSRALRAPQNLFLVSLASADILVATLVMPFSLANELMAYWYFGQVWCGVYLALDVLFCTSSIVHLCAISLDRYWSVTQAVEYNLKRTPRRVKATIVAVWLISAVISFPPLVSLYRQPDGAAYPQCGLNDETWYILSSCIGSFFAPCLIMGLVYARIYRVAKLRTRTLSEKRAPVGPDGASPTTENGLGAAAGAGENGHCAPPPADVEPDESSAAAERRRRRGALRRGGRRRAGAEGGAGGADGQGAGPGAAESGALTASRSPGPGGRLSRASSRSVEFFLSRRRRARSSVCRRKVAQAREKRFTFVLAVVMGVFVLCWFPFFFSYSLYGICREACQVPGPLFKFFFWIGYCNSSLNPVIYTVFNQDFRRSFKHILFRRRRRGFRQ

[4] = target: 5-hydroxytryptamine receptor 7 (Homo sapiens) (UniProt P34969); assay: Antagonist activity at human recombinant 5HT7 receptor expressed in CHO cells assessed as inhibition of serotonin-induced intracellular cAMP release at 1 uM by HTRF assay; type: functional, cell-based; procedure, shortened: as §2
[5] = target: 5-hydroxytryptamine receptor 2A (Homo sapiens) (UniProt P28223); assay: Displacement of [3H]ketanserin from human cloned 5HT2A receptor expressed in HEK293 cells at 1uM by scintillation counting analysis; type: cell-based; procedure, shortened: as §1
[6] = target: T3, Adrenergic receptor alpha-1 (Homo sapiens) (UniProt P35348+P25100+P35368); assay: Agonist activity at human recombinant alpha1 adrenoceptor expressed in CHO cells at 1 uM; type: cell-based; procedure, shortened: as §2
[7] = target: D(2) dopamine receptor (Homo sapiens) (UniProt P14416); assay: Agonist activity at human recombinant D2 receptor expressed in HEK293 cells at 1 uM; type: cell-based; procedure, shortened: as §2
[8] = target: T3, Adrenergic receptor alpha-1 (Homo sapiens); assay: Antagonist activity at human recombinant alpha1 adrenoceptor expressed in CHO cells assessed as inhibition of agonist induced response at 1 uM; type: cell-based; procedure, shortened: as §2
[9] = target: T1, 5-hydroxytryptamine receptor 1A (Homo sapiens); assay: Agonist activity at human recombinant 5HT1A receptor expressed in HEK293 cells at 1 uM; type: cell-based; procedure, shortened: as §2
[10] = target: T1, 5-hydroxytryptamine receptor 1A (Homo sapiens); assay: Antagonist activity at human recombinant 5HT1A receptor expressed in HEK293 cells assessed as inhibition of 8-OH-DPAT-induced response at 1 uM; type: cell-based; procedure, shortened: as §2
[11] = target: 5-hydroxytryptamine receptor 7 (Homo sapiens) (UniProt P34969); assay: Agonist activity at human recombinant 5HT7 receptor expressed in CHO cells assessed as intracellular cAMP release at 1 uM by HTRF assay; type: functional, cell-based; procedure, shortened: as §2
[12] = target: T4, D(4) dopamine receptor (Homo sapiens) (UniProt P21917); assay: Agonist activity at human recombinant D4 receptor expressed in CHO cells assessed as intracellular cAMP release at 1 uM by HTRF method; type: functional, cell-based; procedure, shortened: as §2
T4 sequence (whole entry): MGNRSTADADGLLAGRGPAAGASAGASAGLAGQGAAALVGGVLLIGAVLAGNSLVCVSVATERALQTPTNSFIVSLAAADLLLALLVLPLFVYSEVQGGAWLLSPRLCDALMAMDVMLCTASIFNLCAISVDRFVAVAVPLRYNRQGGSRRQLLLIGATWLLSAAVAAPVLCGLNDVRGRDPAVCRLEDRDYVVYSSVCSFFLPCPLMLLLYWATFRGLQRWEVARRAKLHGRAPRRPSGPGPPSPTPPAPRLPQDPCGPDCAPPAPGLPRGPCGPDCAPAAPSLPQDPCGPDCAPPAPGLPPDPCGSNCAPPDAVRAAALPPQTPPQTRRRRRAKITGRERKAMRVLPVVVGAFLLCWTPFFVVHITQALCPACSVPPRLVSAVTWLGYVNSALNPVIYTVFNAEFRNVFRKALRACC

[13] = target: Histamine H1 receptor (Homo sapiens) (UniProt P35367); assay: Antagonist activity at human recombinant H1 receptor expressed in HEK-293 cells assessed as inhibition of histamine-induced intracellular Ca2+ release at 1 uM by fluorimetry; type: functional, cell-based; details: HEK293; procedure, shortened: as §2
[14] = target: T2, Alpha-2C adrenergic receptor (Homo sapiens); assay: Displacement of [3H]RX821002 from human alpha2C adrenergic receptor expressed in CHO cells at 1 uM by scintillation counting analysis; type: cell-based; procedure, shortened: as §1
[15] = target: D(3) dopamine receptor (Homo sapiens) (UniProt P35462); assay: Agonist activity at human recombinant D3 receptor expressed in CHO cells assessed as intracellular cAMP release at 1 uM by HTRF method; type: functional, cell-based; procedure, shortened: as §2
[16] = target: D(3) dopamine receptor (Homo sapiens) (UniProt P35462); assay: Antagonist activity at human recombinant D3 receptor expressed in CHO cells assessed as inhibition of dopamine-induced intracellular cAMP release at 1 uM by HTRF method; type: functional, cell-based; procedure, shortened: as §2
[17] = target: 5-hydroxytryptamine receptor 2A (Homo sapiens) (UniProt P28223); assay: Antagonist activity at human recombinant 5HT2A receptor expressed in HEK293 cells assessed as inhibition of serotonin-induced intracellular IP1 release at 1 uM by HTRF assay; type: functional, cell-based; procedure, shortened: as §2
[18] = target: T4, D(4) dopamine receptor (Homo sapiens); assay: Antagonist activity at human recombinant D4 receptor expressed in CHO cells assessed as inhibition of dopamine-induced intracellular cAMP release at 1 uM by HTRF method; type: functional, cell-based; procedure, shortened: as §2
[19] = target: 5-hydroxytryptamine receptor 2A (Homo sapiens) (UniProt P28223); assay: Agonist activity at human recombinant 5HT2A receptor expressed in HEK293 cells assessed as intracellular IP1 release at 1 uM by HTRF assay; type: functional, cell-based; procedure, shortened: as §2

Chain of 5-hydroxytryptamine receptor 7 (Homo sapiens) (P34969 whole entry): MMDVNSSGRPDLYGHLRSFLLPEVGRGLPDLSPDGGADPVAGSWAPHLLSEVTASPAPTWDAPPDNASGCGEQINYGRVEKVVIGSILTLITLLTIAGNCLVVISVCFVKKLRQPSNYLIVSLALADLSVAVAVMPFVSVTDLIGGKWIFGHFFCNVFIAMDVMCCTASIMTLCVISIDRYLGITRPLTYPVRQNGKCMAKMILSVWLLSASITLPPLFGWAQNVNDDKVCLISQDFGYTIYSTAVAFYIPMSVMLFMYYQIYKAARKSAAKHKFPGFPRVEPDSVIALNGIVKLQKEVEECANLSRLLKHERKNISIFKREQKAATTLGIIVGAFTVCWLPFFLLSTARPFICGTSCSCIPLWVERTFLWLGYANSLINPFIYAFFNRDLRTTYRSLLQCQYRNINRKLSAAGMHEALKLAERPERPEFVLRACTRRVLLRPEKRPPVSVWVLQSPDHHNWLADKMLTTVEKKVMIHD
Chain of D(3) dopamine receptor (Homo sapiens) (P35462 whole entry): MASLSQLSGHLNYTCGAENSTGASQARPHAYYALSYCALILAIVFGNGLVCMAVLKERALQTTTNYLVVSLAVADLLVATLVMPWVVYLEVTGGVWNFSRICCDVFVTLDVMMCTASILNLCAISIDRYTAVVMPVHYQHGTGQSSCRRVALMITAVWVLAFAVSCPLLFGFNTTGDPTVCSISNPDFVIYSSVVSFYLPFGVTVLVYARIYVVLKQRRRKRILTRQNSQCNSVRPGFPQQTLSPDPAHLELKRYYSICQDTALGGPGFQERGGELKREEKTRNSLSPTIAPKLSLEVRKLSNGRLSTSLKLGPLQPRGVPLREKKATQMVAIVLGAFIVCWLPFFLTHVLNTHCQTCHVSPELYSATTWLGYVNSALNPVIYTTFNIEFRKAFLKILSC
Chain of D(2) dopamine receptor (Homo sapiens) (P14416 whole entry): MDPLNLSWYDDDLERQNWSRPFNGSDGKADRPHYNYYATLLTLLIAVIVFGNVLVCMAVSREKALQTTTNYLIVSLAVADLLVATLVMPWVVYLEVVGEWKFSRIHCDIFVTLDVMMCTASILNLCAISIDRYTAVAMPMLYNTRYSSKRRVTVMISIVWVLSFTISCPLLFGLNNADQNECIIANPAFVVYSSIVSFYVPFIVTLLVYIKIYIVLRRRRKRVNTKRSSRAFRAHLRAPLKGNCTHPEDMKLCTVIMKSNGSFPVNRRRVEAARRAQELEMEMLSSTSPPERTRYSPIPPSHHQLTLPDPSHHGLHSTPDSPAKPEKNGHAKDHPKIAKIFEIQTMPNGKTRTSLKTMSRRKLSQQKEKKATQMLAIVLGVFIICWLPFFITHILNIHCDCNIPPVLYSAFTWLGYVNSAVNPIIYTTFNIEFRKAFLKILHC
Chain of 5-hydroxytryptamine receptor 2A (Homo sapiens) (P28223 whole entry): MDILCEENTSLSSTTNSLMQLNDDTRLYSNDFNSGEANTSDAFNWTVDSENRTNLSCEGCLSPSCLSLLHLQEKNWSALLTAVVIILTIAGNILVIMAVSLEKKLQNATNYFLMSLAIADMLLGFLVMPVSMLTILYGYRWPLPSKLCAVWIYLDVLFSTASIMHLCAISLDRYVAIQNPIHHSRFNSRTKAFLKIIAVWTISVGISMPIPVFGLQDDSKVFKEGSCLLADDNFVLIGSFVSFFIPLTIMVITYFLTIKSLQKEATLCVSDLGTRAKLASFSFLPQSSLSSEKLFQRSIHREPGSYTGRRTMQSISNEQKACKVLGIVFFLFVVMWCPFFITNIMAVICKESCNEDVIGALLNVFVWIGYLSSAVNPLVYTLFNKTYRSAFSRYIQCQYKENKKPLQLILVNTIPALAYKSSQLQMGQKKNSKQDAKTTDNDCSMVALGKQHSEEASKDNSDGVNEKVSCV
Chain of Histamine H1 receptor (Homo sapiens) (P35367 whole entry): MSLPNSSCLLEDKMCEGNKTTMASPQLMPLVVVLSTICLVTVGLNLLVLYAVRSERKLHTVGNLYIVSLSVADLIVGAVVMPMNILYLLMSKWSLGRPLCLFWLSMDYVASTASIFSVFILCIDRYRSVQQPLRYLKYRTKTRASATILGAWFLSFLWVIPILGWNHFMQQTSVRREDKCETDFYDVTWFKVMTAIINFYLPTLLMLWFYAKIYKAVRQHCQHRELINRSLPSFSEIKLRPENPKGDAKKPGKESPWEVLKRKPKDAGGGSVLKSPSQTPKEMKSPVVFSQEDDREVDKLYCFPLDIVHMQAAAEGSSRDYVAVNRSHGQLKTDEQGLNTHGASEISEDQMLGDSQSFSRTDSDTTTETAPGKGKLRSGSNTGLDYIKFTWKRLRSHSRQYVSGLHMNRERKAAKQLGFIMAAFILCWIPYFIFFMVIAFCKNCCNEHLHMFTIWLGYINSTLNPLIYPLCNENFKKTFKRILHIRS

Row | inhibition [1] | inhibition [2] | Activity [3] | inhibition [4] | inhibition [5] | Activity [6] | Activity [7] | inhibition [8] | Activity [9] | inhibition [10] | Activity [11] | Activity [12] | inhibition [13] | inhibition [14] | Activity [15] | inhibition [16] | inhibition [17] | inhibition [18] | Activity [19] | SMILES
1 | 103% | 85% | 15% | 28% | 100% | 2% | 20% | 95% | 37% | 102% | 6% | 27% | 58% | 101% | 20% | 66% | 18% | 75% | 1% | COc1ccccc1N1CCN(CCCCN2C(=O)NC3(CCc4ccccc43)C2=O)CC1 (centres undefined)
2 | 103% | – | – | – | 98% | – | – | – | – | – | – | – | – | 97% | – | – | – | – | – | O=C1NC2(CCc3ccccc32)C(=O)N1CCCCN1CCN(c2cccc(Cl)c2)CC1 (centres undefined)
3 | 98% | 91% | 20% | 43% | 69% | 1% | 24% | 94% | 26% | 101% | 6% | 15% | 63% | 101% | 18% | 53% | 27% | 84% | 0% | COc1ccccc1N1CCN(CCCCN2C(=O)NC3(CCCc4ccccc43)C2=O)CC1 (centres undefined)
4 | 99% | – | – | – | 95% | – | – | – | – | – | – | – | – | 99% | – | – | – | – | – | O=C1NC2(CCCc3ccccc32)C(=O)N1CCCCN1CCN(c2cccc(Cl)c2)CC1 (centres undefined)
